Measured values as given in ChEMBL document CHEMBL4689842, “EUbOPEN Chemogenomics Library wave 1” (2021).

Legend:
HEK-293T = assay: Multiplex assay against HEK293T; type: toxicity, cell-based; conditions: human;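 as to Population Tubulin-Different-Phenotype (%): share of the cells with healthy nuclei that show this phenotype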
Summary of the method: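 Compound was added to live cells that had been stained at seeding with Hoechst33342, BioTracker Green Microtubule Cytoskeleton Dye, MitoTracker Red and Annexin V Alexa Fluor 680, and imaging followed on a CQ1 microscope at 37°C and 5% CO2. CellPathfinder machine-learning gating divided cells into Hoechst high-intensity objects or normal cells, normal cells into healthy, pyknosed or fragmented nuclei, and pyknosed cells into mitotic or apoptotic. Tubulin, mitochondrial-mass and membrane-permeability phenotypes are per cents of healthy-nucleus cells.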

Fibroblast = assay: Incucyte cell viability with human fibroblast; type: toxicity, cell-based; conditions: 10 µM, compound concentration 10 uM; also: filed as whole numbers so only -1 and 0 and 1 occur
[1] = 12 h, 1 µM, compound concentration 1 uM, replicate 1
[2] = 12 h, 1 µM, compound concentration 1 uM, replicate 2
[3] = 12 h, 10 µM, compound concentration 10 uM, replicate 1
[4] = 12 h, 10 µM, compound concentration 10 uM, replicate 2
[5] = 24 h, 1 µM, compound concentration 1 uM, replicate 1
[6] = 24 h, 1 µM, compound concentration 1 uM, replicate 2
[7] = 24 h, 10 µM, compound concentration 10 uM, replicate 1
[8] = 24 h, 10 µM, compound concentration 10 uM, replicate 2
[9] = 48 h, 1 µM, compound concentration 1 uM, replicate 1
[10] = 48 h, 1 µM, compound concentration 1 uM, replicate 2
[11] = 48 h, 10 µM, compound concentration 10 uM, replicate 1
[12] = 48 h, 10 µM, compound concentration 10 uM, replicate 2

## Nc1ccc(C(=O)Nc2cccc(-c3nc(N4CCOCC4)c4oc5ncccc5c4n3)c2)cn1
HEK-293T; [1]
  Population Apoptotic (%): 66%
  Population Fragmented Nuclei (%): 24%
  Population Healthy Nuclei (%): 15%
  Population Hoechst High Intensity Objects (%): 19%
  Population Mitochondria Different-Phenotype (%): 94%
  Population Mitotic Cells (%): 33%
  Population Normal (%): 80%
  Population Pyknosed Nuclei (%): 60%
  Population Tubulin-Different-Phenotype (%): 94%
HEK-293T; [2]
  Population Apoptotic (%): 34%
  Population Fragmented Nuclei (%): 8%
  Population Healthy Nuclei (%): 10%
  Population Hoechst High Intensity Objects (%): 8%
  Population Mitochondria Different-Phenotype (%): 46%
  Population Mitotic Cells (%): 65%
  Population Normal (%): 91%
  Population Pyknosed Nuclei (%): 81%
  Population Tubulin-Different-Phenotype (%): 80%
  Total Cell Count: 149
HEK-293T; [3]
  Population Apoptotic (%): 83%
  Population Fragmented Nuclei (%): 44%
  Population Healthy Nuclei (%): 5%
  Population Hoechst High Intensity Objects (%): 25%
  Population Mitochondria Different-Phenotype (%): 100%
  Population Mitotic Cells (%): 16%
  Population Normal (%): 74%
  Population Pyknosed Nuclei (%): 49%
  Population Tubulin-Different-Phenotype (%): 76%
  Total Cell Count: 385
HEK-293T; [4]
  Population Apoptotic (%): 53%
  Population Fragmented Nuclei (%): 15%
  Population Healthy Nuclei (%): 13%
  Population Hoechst High Intensity Objects (%): 8%
  Population Mitochondria Different-Phenotype (%): 75%
  Population Mitotic Cells (%): 46%
  Population Normal (%): 91%
  Population Pyknosed Nuclei (%): 70%
  Population Tubulin-Different-Phenotype (%): 70%
  Total Cell Count: 330
HEK-293T; [5]
  Population Apoptotic (%): 64%
  Population Fragmented Nuclei (%): 22%
  Population Healthy Nuclei (%): 17%
  Population Hoechst High Intensity Objects (%): 19%
  Population Mitochondria Different-Phenotype (%): 95%
  Population Mitotic Cells (%): 35%
  Population Normal (%): 80%
  Population Pyknosed Nuclei (%): 59%
  Population Tubulin-Different-Phenotype (%): 90%
  Total Cell Count: 147
HEK-293T; [6]
  Population Apoptotic (%): 40%
  Population Fragmented Nuclei (%): 3%
  Population Healthy Nuclei (%): 37%
  Population Hoechst High Intensity Objects (%): 8%
  Population Mitochondria Different-Phenotype (%): 68%
  Population Mitotic Cells (%): 59%
  Population Normal (%): 91%
  Population Pyknosed Nuclei (%): 58%
  Population Tubulin-Different-Phenotype (%): 96%
  Total Cell Count: 171
HEK-293T; [7]
  Population Apoptotic (%): 80%
  Population Fragmented Nuclei (%): 45%
  Population Healthy Nuclei (%): 7%
  Population Hoechst High Intensity Objects (%): 21%
  Population Mitochondria Different-Phenotype (%): 100%
  Population Mitotic Cells (%): 19%
  Population Normal (%): 78%
  Population Pyknosed Nuclei (%): 47%
  Population Tubulin-Different-Phenotype (%): 79%
  Total Cell Count: 389
HEK-293T; [8]
  Population Apoptotic (%): 67%
  Population Fragmented Nuclei (%): 15%
  Population Healthy Nuclei (%): 15%
  Population Hoechst High Intensity Objects (%): 8%
  Population Mitochondria Different-Phenotype (%): 81%
  Population Mitotic Cells (%): 32%
  Population Normal (%): 91%
  Population Pyknosed Nuclei (%): 69%
  Population Tubulin-Different-Phenotype (%): 50%
  Total Cell Count: 315
HEK-293T; [9]
  Population Apoptotic (%): 67%
  Population Fragmented Nuclei (%): 27%
  Population Healthy Nuclei (%): 31%
  Population Hoechst High Intensity Objects (%): 20%
  Population Mitochondria Different-Phenotype (%): 82%
  Population Mitotic Cells (%): 32%
  Population Normal (%): 79%
  Population Pyknosed Nuclei (%): 40%
  Population Tubulin-Different-Phenotype (%): 86%
  Total Cell Count: 183
HEK-293T; [10]
  Population Apoptotic (%): 61%
  Population Fragmented Nuclei (%): 6%
  Population Healthy Nuclei (%): 55%
  Population Hoechst High Intensity Objects (%): 8%
  Population Mitochondria Different-Phenotype (%): 49%
  Population Mitotic Cells (%): 38%
  Population Normal (%): 91%
  Population Pyknosed Nuclei (%): 38%
  Population Tubulin-Different-Phenotype (%): 92%
  Total Cell Count: 187
HEK-293T; [11]
  Population Apoptotic (%): 75%
  Population Fragmented Nuclei (%): 51%
  Population Healthy Nuclei (%): 10%
  Population Hoechst High Intensity Objects (%): 28%
  Population Mitochondria Different-Phenotype (%): 97%
  Population Mitotic Cells (%): 24%
  Population Normal (%): 71%
  Population Pyknosed Nuclei (%): 38%
  Population Tubulin-Different-Phenotype (%): 60%
  Total Cell Count: 484
HEK-293T; [12]
  Population Apoptotic (%): 73%
  Population Fragmented Nuclei (%): 17%
  Population Healthy Nuclei (%): 18%
  Population Hoechst High Intensity Objects (%): 8%
  Population Mitochondria Different-Phenotype (%): 84%
  Population Mitotic Cells (%): 26%
  Population Normal (%): 91%
  Population Pyknosed Nuclei (%): 64%
  Population Tubulin-Different-Phenotype (%): 55%
  Total Cell Count: 304
Fibroblast; 0 h, replicate number 1, timepoint 0 hours
  Growth Rate: 0
Fibroblast; 6 h, replicate number 1, timepoint 6 hours
  Growth Rate: 0
Fibroblast; 12 h, replicate number 1, timepoint 12 hours
  Growth Rate: 0
Fibroblast; 18 h, replicate number 1, timepoint 18 hours
  Growth Rate: 0
Fibroblast; 18 h, replicate number 2, timepoint 18 hours
  Growth Rate: 1
Fibroblast; 24 h, replicate number 1, timepoint 24 hours
  Growth Rate: 0
